# Published values from different studies.
# Lines come from different studies, so protocols differ.
# SLC10A2: Ileal sodium/bile acid cotransporter (SLC10A2, Homo sapiens, UniProt Q12908)
# SETD7: Histone-lysine N-methyltransferase SETD7 (SETD7, Homo sapiens, UniProt Q8WTS6)
# CNR2: Cannabinoid receptor 2 (CNR2, Homo sapiens, UniProt P34972)
# HSD11B1: 11-beta-hydroxysteroid dehydrogenase 1 (HSD11B1, Homo sapiens, UniProt P28845)
# CSNK1A1: Casein kinase I isoform alpha (CSNK1A1, Homo sapiens, UniProt P48729)
# ADRB2: Beta-2 adrenergic receptor (ADRB2, Homo sapiens, UniProt P07550)
SMILES,target,test,system,setting,inhibition [%]
CC(CCc1ccccc1)NCC(O)c1ccc(O)c(C(N)=O)c1 (centres unmarked),SLC10A2,"transporter uptake, inhibitor, radiometric",,1 mM,38.6
CCCNc1nc2ccccc2n1Cc1ccc(Cl)cc1,"D(1B) dopamine receptor (DRD5, Homo sapiens, UniProt P21918)",ligand displacement,,10 µM,69.6
C[C@H]1C[C@@H]2[C@H]([C@@H](O)C[C@@]3(C)[C@H]2CC[C@]3(O)C(=O)CO)[C@@]2(C)C=CC(=O)C=C12,SLC10A2,"transporter uptake, inhibitor, radiometric",,1 mM,< 10
O=C1C=C2CC3(O)COc4c(ccc(O)c4O)C3=C2C=C1O (centres unmarked),SETD7,cell-free assay,,10 µM,28
NS(=O)(=O)c1cc2c(cc1Cl)N=CNS2(=O)=O,SLC10A2,"transporter uptake, inhibitor, radiometric",,1 mM,25.3
Oc1cccc(Nc2nc(-c3ccc(F)cc3F)cs2)c1,CNR2,cell-free assay,,10 µM,35.3
Cc1cc(-c2ccc(/N=N/c3ccc4c(S(=O)(=O)O)cc(S(=O)(=O)O)c(N)c4c3O)c(C)c2)ccc1/N=N/c1ccc2c(S(=O)(=O)O)cc(S(=O)(=O)O)c(N)c2c1O,SETD7,cell-free assay,,10 µM,101
CCOC(=O)C1=C(COCCN)NC(C)=C(C(=O)OC)C1c1ccccc1Cl (centres unmarked),SLC10A2,"transporter uptake, inhibitor, radiometric",,1 mM,95.5
O=C(O)CCCCCCCCCCCC[C@@H]1C=CCC1,SETD7,cell-free assay,,10 µM,-48
COc1ccc(-n2nc(OCCCN3CCCCC3)ccc2=O)cc1,CNR2,ligand displacement,,1 µM,33.1
CC(C)(C#N)c1cc(Cn2cncn2)cc(C(C)(C)C#N)c1,SLC10A2,"transporter uptake, inhibitor, radiometric",,1 mM,36.8
CN(C)CCCN1c2ccccc2Sc2ccc(Cl)cc21,HSD11B1,"enzyme activity, inhibitor",,"20 µM, lysate",< 40
O=C(O)c1ncccc1O,"72 kDa type IV collagenase (MMP2, Homo sapiens, UniProt P08253)","enzyme activity, inhibitor, fluorescence",,1 mM,~50
CC(=O)N[C@H]1CSSC[C@@H](C(=O)N[C@@H](Cc2c[nH]c3ccccc23)C(N)=O)NC(=O)[C@H](Cc2ccccc2)NC(=O)[C@H](CCCNC(=N)N)NC1=O,"Melanocortin receptor 5 (MC5R, Homo sapiens, UniProt P33032)","ligand displacement, radioligand",,"10 µM, 40 min",0
CN(C)C1CCN(CC#Cc2nn(C3CCCC3)c3nc(NCc4ccccc4)ncc23)C1 (centres unmarked),CSNK1A1,"enzyme activity, inhibitor, FRET",,10 µM,1
O=C(c1ccc(Cl)cc1)N(Cc1ccccc1)C1CCCCC1,ADRB2,cell-free assay,,10 µM,1.6
O=C(NC[C@H]1CN(c2ccc(N3CCOCC3=O)cc2)C(=O)O1)c1ccc(Cl)s1,"Coagulation factor X (F10, Homo sapiens, UniProt P00742)","enzyme activity, inhibitor, absorbance",,0.1 µM,88.6
CCN1CCN(Cc2ccc(NC(=O)c3ccc(C)c(/C=C/c4cnc5[nH]ccc5c4OC)c3)cc2C(F)(F)F)CC1,CSNK1A1,"target engagement in cells, inhibitor, chemoproteomics",A-375,5 µM,-58.8
C=CCSCC1Nc2cc(Cl)c(S(N)(=O)=O)cc2S(=O)(=O)N1 (centres unmarked),SLC10A2,"transporter uptake, inhibitor, radiometric",,1 mM,57.9
CCCCc1oc2ccccc2c1C(=O)c1cc(I)c(OCCN(CC)CC)c(I)c1,HSD11B1,"enzyme activity, inhibitor",,"20 µM, lysate",< 40
COc1cc(NC(C)=O)c(Cl)cc1C(=O)Nc1nccs1,ADRB2,cell-free assay,,10 µM,-8.3
O=C(Oc1cc(O)cc2c1C[C@@H](OC(=O)c1cc(O)c(O)c(O)c1)[C@@H](c1cc(O)c(O)c(O)c1)O2)c1cc(O)c(O)c(O)c1,SETD7,cell-free assay,,10 µM,28
NS(=O)(=O)c1cc2c(cc1Cl)NCNS2(=O)=O,SLC10A2,"transporter uptake, inhibitor, radiometric",,1 mM,25.8
CN(CCOc1ccc(CC2SC(=O)NC2=O)cc1)c1ccccn1 (centres unmarked),HSD11B1,"enzyme activity, inhibitor",,"20 µM, lysate",< 40
CN1CCC(=C2c3ccccc3Sc3ccccc32)CC1,SETD7,cell-free assay,,10 µM,41
CN1CC(Oc2cnc(C#N)cc2-c2ccn3nc(NC(=O)C4CC4)cc3c2)C1,"Phosphatidylinositol 5-phosphate 4-kinase type-2 alpha (PIP4K2A, Homo sapiens, UniProt P48426)","enzyme activity, inhibitor",,1 µM,3
C=CC1=C(C)c2cc3[nH]c(cc4nc(cc5[nH]c(cc1n2)c(C)c5CCC(=O)O)C(CCC(=O)O)=C4C)c(C)c3C=C,SETD7,cell-free assay,,10 µM,34
CNC(=O)c1cc(Oc2ccc(NC(=O)Nc3ccc(Cl)c(C(F)(F)F)c3)cc2)ccn1,"G protein-coupled receptor kinase 5 (GRK5, Homo sapiens, UniProt P34947)","enzyme activity, inhibitor",,10 µM,0
COc1cc(NC(C)CCCN)c2ncccc2c1 (centres unmarked),SETD7,cell-free assay,,10 µM,-19
CCN(c1cc(C#CCN2CCOCC2)cc(C(=O)NCc2c(C)cc(C)[nH]c2=O)c1C)[C@H]1CC[C@H](N(C)CCOC)CC1,"Histone-lysine N-methyltransferase SUV39H1 (SUV39H1, Homo sapiens, UniProt O43463)","enzyme activity, inhibitor",,1 µM,11
C[C@@H](O)[C@H]1C(=O)N2C(C(=O)O)=C(S[C@@H]3CN[C@H](C(=O)N(C)C)C3)[C@H](C)[C@H]12,SLC10A2,"transporter uptake, inhibitor, radiometric",,1 mM,< 10
Cc1cc(O)c(C=O)c2c1C(=O)Oc1c(C)c(O)c3c(c1O2)C(O)OC3=O (centres unmarked),SETD7,cell-free assay,,10 µM,0
